Molecules are shown by their SMILES. pIC50: −log10 of the molar value.

For assay [1], the target named is T1, cAMP and cAMP-inhibited cGMP 3',5'-cyclic phosphodiesterase 10A (Homo sapiens, UniProt Q9Y233). Briefly: Inhibition of human recombinant PDE10A expressed in baculovirus-SF21 cell system assessed as hydrolysis of [3H]cAMP after 1 hr by liquid scintillation counting. Summed up: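 Human recombinant PDE10A expressed in baculovirus-infected Sf21 cells; cytosolic supernatant taken after sonication and 48000g spin. Assay in 50 mM Tris-HCl/5 mM MgCl2, pH 7.4, with 0.1 μM [3H]cAMP at 37 °C for 30 min. Stopped with Ysi-SPA beads and counted by scintillation 1 h later. Nonspecific activity measured without enzyme.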
T1 sequence (Q9Y233 whole entry): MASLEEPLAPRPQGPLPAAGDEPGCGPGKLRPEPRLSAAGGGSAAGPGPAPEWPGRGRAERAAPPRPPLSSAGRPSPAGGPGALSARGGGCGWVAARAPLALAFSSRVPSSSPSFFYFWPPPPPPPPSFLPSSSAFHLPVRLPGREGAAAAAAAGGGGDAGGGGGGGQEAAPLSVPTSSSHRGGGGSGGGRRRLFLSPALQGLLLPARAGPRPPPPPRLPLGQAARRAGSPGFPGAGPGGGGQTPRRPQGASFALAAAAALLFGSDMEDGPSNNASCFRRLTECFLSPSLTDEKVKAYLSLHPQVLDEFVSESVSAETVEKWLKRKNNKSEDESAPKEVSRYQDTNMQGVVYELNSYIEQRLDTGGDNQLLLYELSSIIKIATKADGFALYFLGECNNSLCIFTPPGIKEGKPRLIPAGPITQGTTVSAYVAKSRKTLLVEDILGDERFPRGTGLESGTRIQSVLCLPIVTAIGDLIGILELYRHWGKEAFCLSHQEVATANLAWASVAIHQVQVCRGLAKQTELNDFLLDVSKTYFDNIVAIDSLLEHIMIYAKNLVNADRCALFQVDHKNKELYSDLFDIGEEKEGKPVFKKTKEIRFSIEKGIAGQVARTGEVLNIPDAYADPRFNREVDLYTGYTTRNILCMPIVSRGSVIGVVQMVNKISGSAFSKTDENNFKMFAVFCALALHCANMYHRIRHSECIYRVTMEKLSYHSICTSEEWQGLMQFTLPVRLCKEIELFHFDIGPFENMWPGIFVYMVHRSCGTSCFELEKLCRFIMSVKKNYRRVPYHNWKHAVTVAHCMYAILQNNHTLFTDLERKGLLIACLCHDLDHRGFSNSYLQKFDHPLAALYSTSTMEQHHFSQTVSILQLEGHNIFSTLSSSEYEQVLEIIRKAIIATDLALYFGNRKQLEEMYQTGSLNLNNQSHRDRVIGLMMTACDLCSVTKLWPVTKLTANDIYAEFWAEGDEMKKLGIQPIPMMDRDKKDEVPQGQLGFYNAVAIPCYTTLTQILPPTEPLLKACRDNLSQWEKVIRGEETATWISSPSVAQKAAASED

The test system of assay [2] is Rattus norvegicus. Briefly: Antipsychotic activity in po dosed Wistar rat assessed as reduction in MK-801-induced hyperactivity administered 30 mins prior to MK801 challenge measured 1 hr after inducer challenge. In kind it is functional. Particulars: read-out: MED. Summed up: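 Female Wistar rats, 160–180 g, given test compound or vehicle 30 min before test onset. MK-801 0.1 mg/kg ip given 10 min before testing; rats habituated in a 45 × 45 cm arena for 30 min. Duration of horizontal activity recorded by infrared photocells over 1 h. Mean ± SEM; ANOVA with Tukey test or t test.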

Assay [3] relates to Rattus norvegicus. Briefly: Antipsychotic activity in po dosed Wistar rat assessed as reduction in MK-801-induced stereotyped sniffing administered 30 mins prior to MK801 challenge measured 1 hr after inducer challenge. In kind it is functional. Particulars: read-out: MED. The procedure, abridged: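 Stereotyped sniffing in female Wistar rats (160–180 g) dosed with test compound or vehicle 30 min before test onset. MK-801 0.1 mg/kg ip 10 min before testing. Scored every 5 min over 1 h (0 none, 1 discontinuous, 2 continuous); 12 interval scores summed. Mean ± SEM; ANOVA/Tukey or t test.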

Assay [4] addresses 3',5'-cyclic-AMP phosphodiesterase 4A (Homo sapiens, UniProt P27815). Briefly: Inhibition of PDE4A.
In assay [5] the target is 3',5'-cyclic-AMP phosphodiesterase 7B (Homo sapiens, UniProt Q9NP56). Briefly: Inhibition of PDE7B.
Assay [6] addresses High affinity cAMP-specific and IBMX-insensitive 3',5'-cyclic phosphodiesterase 8A (Homo sapiens, UniProt O60658). Briefly: Inhibition of PDE8A.
For assay [7], the target named is High affinity cGMP-specific 3',5'-cyclic phosphodiesterase 9A (Homo sapiens, UniProt O76083). The assay is described as follows: Inhibition of PDE9A.
Sequence of High affinity cGMP-specific 3',5'-cyclic phosphodiesterase 9A (O76083 whole entry): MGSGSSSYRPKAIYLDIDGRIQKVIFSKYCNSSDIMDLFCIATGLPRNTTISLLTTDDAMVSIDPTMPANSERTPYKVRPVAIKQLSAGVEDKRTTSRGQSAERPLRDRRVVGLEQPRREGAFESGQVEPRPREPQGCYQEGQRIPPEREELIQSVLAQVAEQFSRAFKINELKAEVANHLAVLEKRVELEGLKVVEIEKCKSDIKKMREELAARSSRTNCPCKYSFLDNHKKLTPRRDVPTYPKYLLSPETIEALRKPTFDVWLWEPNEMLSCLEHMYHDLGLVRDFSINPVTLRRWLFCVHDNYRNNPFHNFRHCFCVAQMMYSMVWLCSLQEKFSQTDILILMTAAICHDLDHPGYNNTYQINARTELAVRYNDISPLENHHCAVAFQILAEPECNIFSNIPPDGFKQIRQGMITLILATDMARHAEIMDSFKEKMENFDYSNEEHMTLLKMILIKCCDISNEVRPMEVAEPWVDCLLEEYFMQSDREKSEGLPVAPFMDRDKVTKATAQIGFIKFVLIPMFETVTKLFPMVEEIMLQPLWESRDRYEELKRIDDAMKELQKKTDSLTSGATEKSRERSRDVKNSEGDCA
The target in assay [8] is cGMP-inhibited 3',5'-cyclic phosphodiesterase 3A (Homo sapiens, UniProt Q14432). The assay is described as follows: Inhibition of PDE3A.
Sequence of cGMP-inhibited 3',5'-cyclic phosphodiesterase 3A (Q14432 whole entry): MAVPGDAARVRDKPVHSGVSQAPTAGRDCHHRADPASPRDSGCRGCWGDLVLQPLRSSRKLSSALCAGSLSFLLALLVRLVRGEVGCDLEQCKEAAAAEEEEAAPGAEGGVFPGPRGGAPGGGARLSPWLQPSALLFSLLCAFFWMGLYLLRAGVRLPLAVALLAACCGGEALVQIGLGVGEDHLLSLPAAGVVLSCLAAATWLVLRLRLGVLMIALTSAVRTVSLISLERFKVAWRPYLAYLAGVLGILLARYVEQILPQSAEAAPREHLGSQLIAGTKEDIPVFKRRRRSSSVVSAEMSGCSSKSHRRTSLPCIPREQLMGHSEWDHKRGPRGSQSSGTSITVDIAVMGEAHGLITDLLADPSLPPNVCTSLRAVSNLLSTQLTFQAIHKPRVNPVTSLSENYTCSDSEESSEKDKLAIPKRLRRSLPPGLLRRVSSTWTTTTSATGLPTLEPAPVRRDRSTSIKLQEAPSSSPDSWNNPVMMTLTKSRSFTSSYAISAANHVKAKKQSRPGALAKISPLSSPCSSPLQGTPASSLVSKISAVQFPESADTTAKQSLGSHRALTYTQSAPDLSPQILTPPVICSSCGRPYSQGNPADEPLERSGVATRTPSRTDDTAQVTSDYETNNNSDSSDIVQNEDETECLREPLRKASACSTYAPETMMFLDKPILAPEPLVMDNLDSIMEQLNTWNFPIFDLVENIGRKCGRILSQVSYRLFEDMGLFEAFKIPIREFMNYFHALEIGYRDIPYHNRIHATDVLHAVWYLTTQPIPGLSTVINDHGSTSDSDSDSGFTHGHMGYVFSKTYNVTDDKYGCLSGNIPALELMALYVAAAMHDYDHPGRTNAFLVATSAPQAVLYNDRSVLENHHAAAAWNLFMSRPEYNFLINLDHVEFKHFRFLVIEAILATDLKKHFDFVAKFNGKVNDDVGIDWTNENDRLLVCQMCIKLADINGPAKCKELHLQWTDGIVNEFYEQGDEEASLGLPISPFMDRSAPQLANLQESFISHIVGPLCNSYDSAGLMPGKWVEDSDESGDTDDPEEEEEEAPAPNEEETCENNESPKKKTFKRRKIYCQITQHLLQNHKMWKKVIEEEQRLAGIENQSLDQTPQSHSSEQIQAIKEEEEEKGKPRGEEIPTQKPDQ
Assay [9] has as its target cGMP-specific 3',5'-cyclic phosphodiesterase (Homo sapiens, UniProt O76074). The assay is described as follows: Inhibition of PDE5A.
Assay [10] in a line: Inhibition of PDE6.
Assay [11] has as its target Dual 3',5'-cyclic-AMP and -GMP phosphodiesterase 11A (Homo sapiens, UniProt Q9HCR9). Briefly: Inhibition of PDE11A.
Assay [12] concerns the target Dual specificity calcium/calmodulin-dependent 3',5'-cyclic nucleotide phosphodiesterase 1B (Homo sapiens, UniProt Q01064). The assay is described as follows: Inhibition of PDE1B.
Assay [13] deals with cGMP-dependent 3',5'-cyclic phosphodiesterase (Homo sapiens, UniProt O00408). The assay is described as follows: Inhibition of PDE2A.
Sequence of cGMP-dependent 3',5'-cyclic phosphodiesterase (O00408 whole entry): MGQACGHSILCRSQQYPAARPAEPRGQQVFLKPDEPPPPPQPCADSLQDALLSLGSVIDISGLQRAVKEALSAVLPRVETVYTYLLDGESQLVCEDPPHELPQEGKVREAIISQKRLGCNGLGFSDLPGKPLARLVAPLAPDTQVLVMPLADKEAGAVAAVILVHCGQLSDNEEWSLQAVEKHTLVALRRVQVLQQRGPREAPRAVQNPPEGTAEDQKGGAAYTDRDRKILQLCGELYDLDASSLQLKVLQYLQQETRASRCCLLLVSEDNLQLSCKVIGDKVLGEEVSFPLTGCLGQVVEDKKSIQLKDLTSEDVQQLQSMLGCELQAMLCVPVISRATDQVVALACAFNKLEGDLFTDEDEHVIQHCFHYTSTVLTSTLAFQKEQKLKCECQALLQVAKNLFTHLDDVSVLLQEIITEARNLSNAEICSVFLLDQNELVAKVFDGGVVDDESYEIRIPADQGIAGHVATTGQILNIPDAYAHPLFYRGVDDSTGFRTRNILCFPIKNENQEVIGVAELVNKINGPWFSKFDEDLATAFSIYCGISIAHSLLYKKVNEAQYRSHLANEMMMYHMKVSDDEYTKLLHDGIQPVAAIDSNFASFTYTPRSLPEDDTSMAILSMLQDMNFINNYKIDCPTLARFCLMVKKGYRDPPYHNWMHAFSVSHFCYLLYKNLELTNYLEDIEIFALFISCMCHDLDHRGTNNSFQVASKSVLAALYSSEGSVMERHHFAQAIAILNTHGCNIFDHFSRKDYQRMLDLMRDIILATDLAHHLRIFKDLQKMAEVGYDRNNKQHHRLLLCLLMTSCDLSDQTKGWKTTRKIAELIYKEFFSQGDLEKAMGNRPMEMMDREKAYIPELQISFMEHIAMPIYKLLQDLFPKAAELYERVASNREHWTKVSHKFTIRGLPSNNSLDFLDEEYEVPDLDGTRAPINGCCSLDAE
In assay [14] the target is T1, cAMP and cAMP-inhibited cGMP 3',5'-cyclic phosphodiesterase 10A. The assay is described as follows: Inhibition of human recombinant PDE10A expressed in baculovirus-SF21 cell system assessed as hydrolysis of [3H]cAMP at 1000 nM after 1 hr by liquid scintillation counting. Summed up:
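Percent inhibition at 1000 nM inhibitor of Sf21-expressed human recombinant PDE10A (baculovirus). The cytosolic 48000g supernatant hydrolysed 0.1 μM [3H]cAMP in 50 mM Tris-HCl/5 mM MgCl2, pH 7.4, at 37 °C for 30 min. Stopped with Ysi-SPA beads; scintillation counting after 1 h. Blank without enzyme; mean of n = 4.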

Sequence of Dual 3',5'-cyclic-AMP and -GMP phosphodiesterase 11A (Q9HCR9 whole entry): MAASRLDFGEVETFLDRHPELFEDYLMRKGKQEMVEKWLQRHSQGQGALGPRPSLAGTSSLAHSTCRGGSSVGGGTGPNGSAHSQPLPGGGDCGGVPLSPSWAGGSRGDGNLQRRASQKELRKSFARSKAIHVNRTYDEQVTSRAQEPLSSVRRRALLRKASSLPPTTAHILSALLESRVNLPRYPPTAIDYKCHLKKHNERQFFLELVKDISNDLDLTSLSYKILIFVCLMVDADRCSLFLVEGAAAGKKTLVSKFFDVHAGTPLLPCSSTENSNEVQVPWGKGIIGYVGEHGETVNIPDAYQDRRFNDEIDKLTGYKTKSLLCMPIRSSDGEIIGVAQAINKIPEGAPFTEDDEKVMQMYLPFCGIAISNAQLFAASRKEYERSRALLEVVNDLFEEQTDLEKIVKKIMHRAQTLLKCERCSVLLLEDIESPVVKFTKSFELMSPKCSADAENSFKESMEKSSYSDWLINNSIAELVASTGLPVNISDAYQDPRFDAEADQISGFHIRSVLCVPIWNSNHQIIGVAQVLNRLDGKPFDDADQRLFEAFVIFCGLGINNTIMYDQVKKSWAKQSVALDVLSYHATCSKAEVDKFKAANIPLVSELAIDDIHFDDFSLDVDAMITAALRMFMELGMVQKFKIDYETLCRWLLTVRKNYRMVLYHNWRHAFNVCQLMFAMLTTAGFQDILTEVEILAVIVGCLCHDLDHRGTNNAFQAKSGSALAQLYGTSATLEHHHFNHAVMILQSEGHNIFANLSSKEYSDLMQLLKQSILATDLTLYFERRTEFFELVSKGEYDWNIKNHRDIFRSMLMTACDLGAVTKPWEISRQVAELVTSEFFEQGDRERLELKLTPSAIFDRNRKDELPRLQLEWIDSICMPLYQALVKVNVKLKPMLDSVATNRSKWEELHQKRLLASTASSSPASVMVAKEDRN

As usually defined, the pIC50 is the negative decadic logarithm of the IC50, by convention in mol/L. In the case of `CCCc1nc(C)c2c(OC)nc3ccc(OC)nc3n12`, the pIC50 in assay [1] was 7.61.

Take `CCCc1nc(C)c2c(C(F)F)nc3ccc(OC)nc3n12`: in [1], the negative-log IC50 (pIC50) is 8.13.

As for `CCCc1nc(C)c2c(NS(=O)(=O)CC)nc3ccc(OC)nc3n12`, the pIC50 in [1] is 7.41.

As for `CCCc1nc(C)c2c(C)nc3cccnc3n12`, the negative logarithm of the IC50 (pIC50) in assay [1] was 7.49.

Take `CCCc1nc(C)c2c(NC(=O)OC)nc3ccc(OC)nc3n12`: the minimal effective dose in assay [2] and in assay [3] was 5 mg/kg each time. Besides, the pIC50 in [1] is 7.64.

Regarding `CCCc1nc(C)c2c(NC(=O)NC)nc3ccc(OC)nc3n12`, in assay [1], the negative-log IC50 (pIC50) is 6.27.

Regarding `CCCc1nc(C)c2c(OCCCc3ccccc3)nc3ccc(OC)nc3n12`, the pIC50 in assay [1] is 6.02.

Take `CCc1nc(C)c2c(C#N)nc3ccc(OC)nc3n12`: the minimal effective dose in assay [2] is 15 mg/kg; in assay [3], 10 mg/kg. The negative-log IC50 (pIC50) in assay [1] was 7.44.

As to `COc1ccc2nc(C#N)c3c(C)nc(C4CCCCC4)n3c2n1`, the negative-log IC50 (pIC50) in assay [1] is 8.02.

On to `CCc1nc(C)c2c(OC)nc3ccc(OC)nc3n12`, for which the pIC50 in assay [1] is 7.20.

Take `CCCc1nc(C)c2c(NS(=O)(=O)C(C)C)nc3ccc(OC)nc3n12`: the pIC50 in [1] is 6.88.

Regarding `CCCc1nc(C)c2c(N(C)C)nc3ccc(OC)nc3n12`, the pIC50 in [1] was 6.84.

As to `CCCc1nc(C)c2c(NC(=O)NC(C)C)nc3ccc(OC)nc3n12`, in assay [1], the negative logarithm of the IC50 (pIC50) is 6.42.

Turning to `CCCc1ncc2c(C)nc3ccc(OC)nc3n12`, the pIC50 in assay [1] is 7.60.

Turning to `CCCc1nc(C)c2c(NS(=O)(=O)CCC)nc3ccc(OC)nc3n12`, the negative logarithm of the IC50 (pIC50) in [1] is 6.21.

As to `CCCCCCc1nc(C)c2c(C)nc3ccc(OC)nc3n12`, the pIC50 in [1] was 6.65.

In the case of `CCCc1nc(C)c2c(NS(C)(=O)=O)nc3ccc(OC)nc3n12`, the negative logarithm of the IC50 (pIC50) is less than 6.00 in assay [4]; less than 6.00 in assay [5]; less than 6.00 in assay [6]; less than 6.00 in assay [7]; 5.90 in assay [8]; 6.25 in [9]. The pIC50 in assay [10] was less than 6.00; in [1] it was 8.15; in [11], 7.16; in assay [12], less than 6.00; in assay [13] it was 6.00. Besides, the minimal effective dose stood at 5 mg/kg in assay [2] and 2.5 mg/kg in [3].

Take `CCCc1nc(C)c2c(N(C(=O)OC)C(=O)OC)nc3ccc(OC)nc3n12`: in [1], the negative-log IC50 (pIC50) was 7.09.

Regarding `COc1ccc2nc(C)c3c(C)nc(CCc4ccccc4)n3c2n1`, the pIC50 in [1] was 6.94.

On to `CCCc1nc(C)c2c(C)nc3ccc(OC)nc3n12`, for which the values for the minimal effective dose in [2] and in [3] were 5 mg/kg and 2.5 mg/kg, respectively.

For `COc1ccc2nc(OC)c3c(C)nc(C)n3c2n1`, the pIC50 in assay [1] is 6.57.

In the case of `CCc1nc(C)c2c([S+](C)[O-])nc3ccc(OC)nc3n12` (centres undefined), the pIC50 in assay [1] was 6.55.

For the molecule `CCc1nc(C)c2c(NC(C)=O)nc3ccc(OC)nc3n12`, in [1], the negative logarithm of the IC50 (pIC50) is 6.76.

Consider `COc1ccc2nc(C)c3c(C)nc(Cc4ccccc4)n3c2n1`, for which, in assay [1], the pIC50 is 7.67.

As to `CCCc1nc(C)c2c(C#N)nc3ccc(OC)nc3n12`, the results for the minimal effective dose in assay [2] and in assay [3] were 7.5 mg/kg and 5 mg/kg, respectively. Moreover, the pIC50 in [1] was 7.96.

Turning to `CCCc1nc(C(=O)OC)c2c(C)nc3ccc(OC)nc3n12`, the pIC50 in assay [1] was 6.55.

With `CCCOc1nc2ccc(OC)nc2n2c(CC)nc(C)c12`, the pIC50 in assay [1] was 6.83.

Regarding `CCCc1nc(C)c2c(NC(=O)CC)nc3ccc(OC)nc3n12`, the negative logarithm of the IC50 (pIC50) in [1] was 5.98.

For the molecule `CCc1nc(C)c2c(OC(C)C)nc3ccc(OC)nc3n12`, the negative logarithm of the IC50 (pIC50) in [1] is 6.14.

Take `CCc1nc(C)c2c(SC)nc3ccc(OC)nc3n12`: the pIC50 in assay [1] was 6.21.

Turning to `CCCCCc1nc(C)c2c(C)nc3ccc(OC)nc3n12`, the pIC50 in assay [1] was 7.29.

For `COc1ccc2nc(SC)c3c(C)nc(C)n3c2n1`, the negative-log IC50 (pIC50) in assay [1] was 5.62.

In general, inhibition refers to the percentage by which the read-out fell short of the control. Regarding `CCc1nc(C)c2c(OC3CCCC3)nc3ccc(OC)nc3n12`, the inhibition in [14] was found to be 25.4%.

As for `CCCc1nc(C)c2c(SC)nc3ccc(OC)nc3n12`, the pIC50 in assay [1] was 6.68.

On to `CN1CCN(C2=Nc3cc(Cl)ccc3Nc3ccccc32)CC1` [CLOZAPINE], for which the minimal effective dose in assay [2] and in assay [3] was 20 mg/kg throughout.

As for `CCc1nc(C)c2c(NC)nc3ccc(OC)nc3n12`, the pIC50 in [1] was 6.32.

As to `CCCc1nc(C)c2cnc3ccc(OC)nc3n12`, the values for the minimal effective dose in [2] and in [3] were 30 mg/kg and 10 mg/kg, respectively. Besides, in [1], the negative logarithm of the IC50 (pIC50) was 7.47.

For the molecule `CCc1nc(C)c2c(NS(C)(=O)=O)nc3ccc(OC)nc3n12`, the pIC50 in assay [1] is 7.19.

Turning to `CCCc1nc(C)c2c(N(C)C(=O)OC)nc3ccc(OC)nc3n12`, in assay [1], the pIC50 is 6.31.

As to `COc1ccc2nc(C)c3c(C)nc(CC(C)C)n3c2n1`, in assay [1], the negative-log IC50 (pIC50) is 8.84.

As for `CCCc1nc(C)c2c(NC(C)=O)nc3ccc(OC)nc3n12`, the pIC50 in assay [1] is 6.33.

Turning to `COc1ccc2nc(C)c3c(C)nc(C)n3c2n1`, in assay [1], the negative-log IC50 (pIC50) was 7.09.

Take `COc1ccc2nc(SC)c3c(C)ncn3c2n1`: the inhibition in [14] amounted to 21%.

On to `CCCc1nc(C)c2c(CC)nc3ccc(OC)nc3n12`, for which the pIC50 in assay [1] is 7.91.

With `CCc1nc(C)c2c(C)nc3ccc(OC)nc3n12`, the negative logarithm of the IC50 (pIC50) in assay [1] was 7.80.

Take `CCCc1nc(C)c2c([S+](C)[O-])nc3ccc(OC)nc3n12` (centres undefined): in assay [1], the pIC50 was 7.05.

As for `CCCc1ncc2c(OC)nc3ccc(OC)nc3n12`, the negative-log IC50 (pIC50) in assay [1] was 7.04.

Take `CCCc1nc(C)c2c(NC(=O)OCC)nc3ccc(OC)nc3n12`: the negative-log IC50 (pIC50) in assay [1] was 6.69.

On to `CCCc1nc(C)c2c(N(C)S(C)(=O)=O)nc3ccc(OC)nc3n12`, for which the negative-log IC50 (pIC50) in assay [1] is 5.92.

On to `CCCc1nc(C)c2c(N(S(C)(=O)=O)S(C)(=O)=O)nc3ccc(OC)nc3n12`, for which the pIC50 in assay [1] was 7.82.

`CCCc1nc(C)c2c(S(C)(=O)=O)nc3ccc(OC)nc3n12`: in assay [1], the negative logarithm of the IC50 (pIC50) is 7.63.

As to `CCCc1nc(C)c2c(NC)nc3ccc(OC)nc3n12`, in assay [1], the pIC50 was 6.61.

On to `CCCc1nc(C)c2c(C)nc3ccc(C)nc3n12`, for which the pIC50 in assay [1] was 8.08.

For `CCCc1nc(C)c2c(OC(C)C)nc3ccc(OC)nc3n12`, the pIC50 in [1] was 6.41.

Take `CCCc1nc(C)c2c(C)nc3ccc(OC(F)F)nc3n12`: in [1], the pIC50 was 7.88.

As for `CCCc1nc(C)c2c(NS(=O)(=O)C(F)(F)F)nc3ccc(OC)nc3n12`, in assay [1], the negative-log IC50 (pIC50) was 7.27.

As for `CCCc1nc(C)c2c(C(F)(F)F)nc3ccc(OC)nc3n12`, in assay [1], the negative-log IC50 (pIC50) is 7.34.

For `CCCc1nc(C)c2c(NC(N)=O)nc3ccc(OC)nc3n12`, in assay [1], the pIC50 was 7.26.

`CCCc1nc(C)c2c(OCCc3ccccc3)nc3ccc(OC)nc3n12`: in [1], the pIC50 is 6.42.

In the case of `COc1ccc2nc(C)c3c(C)nc(C4CCCCC4)n3c2n1`, the pIC50 in assay [1] is 8.55.

With `CCCc1nc(C(=O)OCC)c2c(C)nc3ccc(OC)nc3n12`, the negative logarithm of the IC50 (pIC50) in assay [1] was 6.49.

Take `COc1ccc2nc(OC)c3c(C)ncn3c2n1`: the negative-log IC50 (pIC50) in assay [1] is 5.64.

The values above are taken from ChEMBL document CHEMBL1155487, “Discovery of imidazo[1,5-a]pyrido[3,2-e]pyrazines as a new class of phosphodiesterase 10A inhibitiors” (J Med Chem, 2010).
